In ChEMBL document CHEMBL3621067, “Antihyperlipidemic morpholine derivatives with antioxidant activity: An investigation of the aromatic substitution” (Bioorg Med Chem, 2015):

Legend:
[1] = target: T1, Squalene synthase (Rattus norvegicus, UniProt Q02769); assay: Inhibition of squalene synthase in rat liver microsomes assessed as reduction in conversion of [3H]farnesyl pyrophosphate to squalene incubated for 30 mins by liquid scintillation counting
T1 sequence (Q02769 whole entry): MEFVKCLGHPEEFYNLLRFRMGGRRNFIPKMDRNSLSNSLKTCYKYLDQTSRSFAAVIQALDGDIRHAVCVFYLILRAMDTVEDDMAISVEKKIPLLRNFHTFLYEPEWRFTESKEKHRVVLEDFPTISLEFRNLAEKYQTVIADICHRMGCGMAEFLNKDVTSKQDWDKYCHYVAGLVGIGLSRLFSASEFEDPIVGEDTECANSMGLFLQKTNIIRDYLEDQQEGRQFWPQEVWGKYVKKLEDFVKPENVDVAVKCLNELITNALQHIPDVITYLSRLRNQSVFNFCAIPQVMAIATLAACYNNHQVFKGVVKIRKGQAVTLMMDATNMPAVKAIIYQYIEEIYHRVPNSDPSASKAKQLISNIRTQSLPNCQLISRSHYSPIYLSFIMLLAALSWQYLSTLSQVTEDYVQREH

[2] = test system: Rattus norvegicus; assay: Antihyperlipidemic activity in Triton WR1339-induced hyperlipidemic rat assessed as reduction in plasma triglyceride level at 56 umol/kg, ip dosed 1 hr after Triton WR1339 challenge and measured 24 hrs post dose relative to control; assay type: functional
Method in brief: (§1)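 Rats given Triton WR1339 to induce acute hyperlipidemia, established 24 h later; compounds given ip at 56 μmol/kg. Animals held at 22 °C on a 12 h light/dark cycle with free chow and water. Plasma lipids measured in duplicate; values are the mean of 8–10 rats per compound, expressed as % decrease versus hyperlipidemic controls; significance by Student's test.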

[3] = test system: Liver; assay: Antioxidant activity in rat heat-inactivated rat hepatic microsomes assessed as inhibition of TBAR level incubated for 45 mins by spectrophotometry; assay type: functional; conditions: 0.75 h
Method in brief: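 Heat-inactivated liver microsomes from untreated rats (2.5 mg protein/mL, 4 mM fatty acid residues) with 0.2 mM ascorbic acid in Tris–HCl/KCl (50/150 mM, pH 7.4); compounds in DMSO, 10 μM to 1 mM. Incubated at 37 °C for 45 min; TBAR read at 535 against 600 nm. Run in duplicate; IC50 is the mean concentration giving 50% inhibition of control peroxidation.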

[4] = test system: Rattus norvegicus; assay: Antihyperlipidemic activity in Triton WR1339-induced hyperlipidemic rat assessed as reduction in plasma total cholesterol at 56 umol/kg, ip dosed 1 hr after Triton WR1339 challenge and measured 24 hrs post dose relative to control; assay type: functional; method in brief: as §1
[5] = test system: Rattus norvegicus; assay: Antihypercholesterolemic activity in Triton WR1339-induced hyperlipidemic rat assessed as reduction in plasma LDL-C level at 56 umol/kg, ip dosed 1 hr after Triton WR1339 challenge and measured 24 hrs post dose relative to control; assay type: functional
Method in brief: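 Rats, housed at 22 °C on a 12 h light/dark cycle with free chow and water, given Triton WR1339 to induce acute hyperlipidemia (established 24 h later). Compound given ip at 56 μmol/kg. Plasma LDL measured in duplicate and expressed as % decrease versus hyperlipidemic controls; mean of 8–10 rats per compound.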

[6] = target: T2, Squalene synthase (Rattus norvegicus) (UniProt Q02769); assay: Inhibition of squalene synthase in rat liver microsomes assessed as reduction in conversion of [3H]farnesyl pyrophosphate to squalene at 10 uM […] by liquid scintillation counting method
T2 sequence (whole entry): T1 sequence (Q02769 whole entry)

[7] = target: T2, Squalene synthase (Rattus norvegicus); assay: Inhibition of squalene synthase in rat liver microsomes assessed as reduction in conversion of [3H]farnesyl pyrophosphate to squalene at 50 uM incubated for 30 mins by liquid scintillation counting
Method in brief: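 Rat liver microsomes (18 μg protein/mL) in 50 mM phosphate, pH 7.4, with 10 mM MgCl2 and 0.5 mM NADPH; compounds in ethanol. Preincubated 10 min at 37 °C, then started with [3H]FPP (0.5 μM, 0.27 Ci/mmol) for 10 min at 37 °C. Stopped with 15% ethanolic KOH, heated 65 °C for 30 min, extracted into petroleum ether, and squalene counted by scintillation. Run in duplicate.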

Structure (SMILES)	IC50 [3]	inhibition [6]	inhibition [7]	IC50 [1]	inhibition in vivo at 56 µmol/kg [2]	inhibition in vivo at 56 µmol/kg [4]	inhibition in vivo at 56 µmol/kg [5]
CN1CC(O)(c2ccc(C3CCCCC3)cc2)OC2CCCCC21 (stereo unspecified)	180 µM	18%		42 µM	20%	51%	23%
OC1(c2ccc(C3CCCCC3)cc2)CN2CCCCC2CO1 (stereo unspecified)	700 µM	9%		80 µM	70%	80%	62%
CCC(C)(C)C(=O)O[C@H]1C[C@@H](C)C=C2C=C[C@H](C)[C@H](CC[C@@H]3C[C@@H](O)CC(=O)O3)[C@H]21 [SIMVASTATIN]					0%	75%	70%
OC1(c2ccc(-c3nccs3)cc2)CN2CCCCC2CO1 (stereo unspecified)	1000 µM		35%		58%	21%	
OC1(c2ccc3c(ccc4ccccc43)c2)CN2CCCCC2CO1 (stereo unspecified)	198 µM	87%		0.7 µM	66%	40%	53%
CN1CCOC(O)(c2ccc(-c3nccs3)cc2)C1 (stereo unspecified)			30%				
CN1CCOC(O)(c2ccc3c(ccc4ccccc43)c2)C1 (stereo unspecified)	174 µM	48%		8.8 µM	69%	58%	52%
CN1CCOC(O)(c2ccc(C3CCCCC3)cc2)C1 (stereo unspecified)	190 µM	0%		> 100 µM	34%	44%	36%

Second part, led by results:

IC50 [3]	inhibition [6]	inhibition [7]	Structure (SMILES)	IC50 [1]	inhibition in vivo at 56 µmol/kg [2]	inhibition in vivo at 56 µmol/kg [4]	inhibition in vivo at 56 µmol/kg [5]
134 µM	7%		Oc1ccc(-c2ccc(C3(O)CN4CCCCC4CO3)cc2)cc1 (stereo unspecified)		43%	40%	
191 µM	76%		CN1CC(O)(c2ccc3c(ccc4ccccc43)c2)OC2CCCCC21 (stereo unspecified)	5.5 µM	59%	49%	20%
57 µM			CN1CC(O)(c2ccc(-c3ccc([N+](=O)[O-])cc3)cc2)OC2CCCCC21 (stereo unspecified)		20%	62%	
73 µM	29%		CN1CCOC(O)(c2ccc(-c3ccc([N+](=O)[O-])cc3)cc2)C1 (stereo unspecified)		44%	41%	
135 µM	61%		CN1CC(O)(c2ccc(-c3ccc(O)cc3)cc2)OC2CCCCC21 (stereo unspecified)		48%	54%	
410 µM	40%		CC(C)(C)c1ccc(-c2ccc(C3(O)CN4CCCCC4CO3)cc2)cc1 (stereo unspecified)		59%	64%	
539 µM	43%		O=[N+]([O-])c1ccc(-c2ccc(C3(O)CN4CCCCC4CO3)cc2)cc1 (stereo unspecified)		31%	59%	
214 µM	67%		CN1CC(O)(c2ccc(-c3ccc(C(C)(C)C)cc3)cc2)OC2CCCCC21 (stereo unspecified)		15%	17%	
		29%	CN1CC(O)(c2ccc(-c3nccs3)cc2)OC2CCCCC21 (stereo unspecified)				
91 µM	61%		CN1CCOC(O)(c2ccc(-c3ccc(C(C)(C)C)cc3)cc2)C1 (stereo unspecified)		47%	45%	
